These results are taken from ChEMBL document CHEMBL1145175, “Investigations on the effects of basic side chains on the hormonal profile of (4R,5S)/(4S,5R)-4,5-bis(4-hydroxyphenyl)-2-imidazolines” (J Med Chem, 2005).

For assay [1], the target named is T1, Estrogen receptor beta (Homo sapiens, UniProt Q92731). As to the kind of experiment: Percent inhibition of 0.30 nM estradiol activity on estrogen receptor beta in MCF-7-2a cells at 10 uM. The settings on record: in the assay text read “U-2 OS cells” for “MCF-7-2a cells”. It counts as cell-based. The essentials:
(§1)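 Antagonist mode used U-2 OS cells transiently co-transfected with pSG5-ERβ FL and (ERE)2luc+ in charcoal-stripped medium. Compounds at 10^-5 to 10^-13 M were co-incubated with E2 at 3.0 × 10^-10 M for 21 h. Luciferase luminescence was normalised to crystal-violet cell mass, in triplicate, and reported as % inhibition of the E2 signal.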

Assay [2] has as its target T1, Estrogen receptor beta. The assay is described as follows: Percent activation of estrogen receptor beta in luciferase assay at 10 uM. In a few lines: (§2)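 U-2 OS cells grown in charcoal-treated FCS medium were transiently co-transfected with pSG5-ERβ FL (0.05 µg) and (ERE)2luc+ reporter (5 µg) using Fugene6, then pooled and reseeded. Compounds were added at 10^-5 to 10^-10 M in 0.1% DMSO for 21 h. Luciferase RLU was normalised to crystal-violet cell mass, in triplicate, and expressed as % of the E2 plateau.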

Assay [3] deals with T2, Estrogen receptor (Homo sapiens, UniProt P03372).
T2 sequence (P03372 whole entry): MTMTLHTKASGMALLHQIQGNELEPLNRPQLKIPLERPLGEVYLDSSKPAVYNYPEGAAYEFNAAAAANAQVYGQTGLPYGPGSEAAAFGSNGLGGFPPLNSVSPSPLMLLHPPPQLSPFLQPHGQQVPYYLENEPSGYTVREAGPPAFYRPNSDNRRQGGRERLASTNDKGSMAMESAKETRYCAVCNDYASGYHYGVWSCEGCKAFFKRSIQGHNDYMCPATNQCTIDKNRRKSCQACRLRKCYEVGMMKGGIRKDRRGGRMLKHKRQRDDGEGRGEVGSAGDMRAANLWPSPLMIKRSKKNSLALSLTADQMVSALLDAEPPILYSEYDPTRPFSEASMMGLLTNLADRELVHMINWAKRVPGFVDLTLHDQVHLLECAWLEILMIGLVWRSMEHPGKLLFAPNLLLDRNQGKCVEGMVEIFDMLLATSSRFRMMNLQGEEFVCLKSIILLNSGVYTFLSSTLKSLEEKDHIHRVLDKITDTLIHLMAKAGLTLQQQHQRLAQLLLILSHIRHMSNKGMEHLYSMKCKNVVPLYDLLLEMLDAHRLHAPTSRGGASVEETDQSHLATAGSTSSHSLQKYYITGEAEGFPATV
The assay is described as follows: Effective concentration against estrogen receptor alpha of MCF-7-2a cells.

Assay [4] addresses T1, Estrogen receptor beta. The assay is described as follows: Effective concentration against estrogen receptor beta of […]. The essentials: as §2
For assay [5], the target named is T1, Estrogen receptor beta. The assay is described as follows: Percent inhibition of 0.30 nM estradiol activity on estrogen receptor beta in U-2 OS cells at 10 uM.
Assay [6] has as its target T1, Estrogen receptor beta. As to the kind of experiment: Inhibition of estrogen receptor beta in […] at 10 uM. It counts as cell-based. The essentials:
as §1

Assay [7] has as its target T1, Estrogen receptor beta. The assay is described as follows: Inhibition of estrogen receptor beta at 10 uM.
The target in assay [8] is T2, Estrogen receptor. The assay is described as follows: Inhibition of estrogen receptor alpha in MCF-7-2a cells at 10 uM. Format: cell-based.

T1 sequence (Q92731 whole entry): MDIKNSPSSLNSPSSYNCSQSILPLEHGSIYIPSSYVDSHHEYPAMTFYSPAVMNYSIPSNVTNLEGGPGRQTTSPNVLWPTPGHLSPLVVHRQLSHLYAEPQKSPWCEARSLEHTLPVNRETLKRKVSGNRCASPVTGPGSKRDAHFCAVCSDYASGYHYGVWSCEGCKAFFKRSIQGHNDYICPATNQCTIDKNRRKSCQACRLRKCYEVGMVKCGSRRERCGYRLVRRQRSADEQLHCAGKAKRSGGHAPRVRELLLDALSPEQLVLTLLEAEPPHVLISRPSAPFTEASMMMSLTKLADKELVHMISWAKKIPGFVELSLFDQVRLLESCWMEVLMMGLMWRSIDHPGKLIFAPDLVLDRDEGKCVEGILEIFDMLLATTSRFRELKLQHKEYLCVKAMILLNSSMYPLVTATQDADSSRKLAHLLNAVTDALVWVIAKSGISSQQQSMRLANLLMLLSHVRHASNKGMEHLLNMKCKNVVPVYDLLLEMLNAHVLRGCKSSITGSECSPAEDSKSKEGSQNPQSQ

Consider `Oc1ccc([C@@H]2N=CN[C@@H]2c2ccc(OCCN3CCCC3)cc2Cl)c(Cl)c1`, for which, on Estrogen receptor beta [1], the inhibition (in general, the share of the control response that was lost under treatment) is 30%. Further, the Activation at Estrogen receptor beta [2] is 105%. Further, the concentration for a half-maximal effect (EC50) (in general, the midpoint of the concentration-response curve) on Estrogen receptor [3] amounted to 1820 nM; at Estrogen receptor beta [4] it was 470 nM.
Molecule `Oc1ccc([C@@H]2N=CN[C@@H]2c2ccc(OCCN3CCCCC3)cc2Cl)c(Cl)c1` registered an inhibition against Estrogen receptor beta [1] of 0%. On Estrogen receptor beta [2], this molecule came in with an Activation of 60%. The 50% effective concentration (EC50) at Estrogen receptor [3] was found to be 1700 nM; on Estrogen receptor beta [4], 600 nM.
`CCC1=N[C@H](c2ccc(OCCN3CCCCC3)cc2Cl)[C@H](c2ccc(O)cc2Cl)N1`: the inhibition at Estrogen receptor beta [5] worked out at 75%. Besides, the IC50 – broadly, the concentration needed to halve the response being measured – at Estrogen receptor beta [6] came out at 6000 nM. On Estrogen receptor beta [2], this molecule had an Activation of 92%. Further, the EC50 at Estrogen receptor beta [4] is 2800 nM.
On to `Oc1cc(Cl)c([C@@H]2N=CN[C@@H]2c2ccc(OCCN3CCCCC3)cc2Cl)c(Cl)c1`, for which, on Estrogen receptor beta [1], the inhibition was found to be 0%. The molecule further registered an Activation at Estrogen receptor beta [2] of 103%. Also, the EC50 on Estrogen receptor [3] was 85 nM; at Estrogen receptor beta [4] it was 400 nM.
With `Oc1ccc([C@@H]2N=CN[C@@H]2c2ccc(OCCN3CCCCC3)cc2)cc1`, the inhibition on Estrogen receptor beta [1] was determined as 12%. Besides, the Activation at Estrogen receptor beta [2] was determined as 26%.
For `CN(C)CCOc1ccc([C@H]2N=CN[C@H]2c2ccc(O)cc2Cl)c(Cl)c1`, in that order: 4% and 75%.
`CCC1=N[C@H](c2ccc(OCCN3CCCCC3)cc2)[C@H](c2ccc(O)cc2)N1`: the inhibition on Estrogen receptor beta [5] is 57%. This molecule displayed an Activation on Estrogen receptor beta [2] of 95%. The IC50 is 9000 nM against Estrogen receptor beta [7] and 38 nM at Estrogen receptor [8]. The molecule also displayed a 50% effective concentration (EC50) on Estrogen receptor beta [4] of 500 nM.
Regarding `CN(C)CCOc1ccc([C@H]2N=CN[C@H]2c2ccc(O)cc2)cc1`, the inhibition at Estrogen receptor beta [1] was determined as 0%. The molecule also gave an Activation at Estrogen receptor beta [2] of 36%. The molecule also gave an EC50 at Estrogen receptor [3] of 3470 nM.
`CN(C)CCOc1ccc([C@H]2NC=N[C@H]2c2ccc(O)cc2Cl)c(Cl)c1`: the results for the concentration for a half-maximal effect (EC50) on Estrogen receptor [3] and at Estrogen receptor beta [4] were 1500 nM and 3550 nM, respectively.
